Measured values published in ChEMBL document CHEMBL5661977, “BI 6727, a Polo-like kinase inhibitor with improved pharmacokinetic profile and broad antitumor activity” (Clin Cancer Res, 2009).
The source made the active and inactive calls. The calls are words filed in the database; no cut-off is given here.

Columns and labels:
HCT-116 [1] = assay: Antimitotic activity against human HCT-116 cells assessed as inhibition of cell proliferation incubated for 72 hrs by Alamar blue based fluorescence spectrophotometric analysis; format: functional; settings: HCT-116, 72 h
How it was run: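 Cancer cell lines were cultured per supplier instructions and exposed to various inhibitor concentrations for 72 h. Growth was read as Alamar blue conversion by fluorescence. EC50 (50% growth inhibition) was extrapolated from the dose-response curve fit.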

NCI-H460 [2] = assay: Antimitotic activity against human NCI-H460 cells assessed as cell cycle block in G2-M phase measuring by accumulation of 4N DNA content at 100 nmol/L incubated for 24 hrs by PI staining based flow cytometric analysis; format: functional
How it was run: (§1)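 Log-phase NCI-H460 cells were treated with 0.1% DMSO or inhibitor (dose series for 24 h; 100 nmol/L time course at 0, 24, 48, 72 h). Cells were fixed in 80% ethanol, permeabilized with 0.25% Triton X-100 for 5 min, then given 0.1% RNase plus 10 µg/mL propidium iodide for 20 min at RT. DNA content was read by flow cytometry.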

NCI-H460 [3] = assay: Antimitotic activity against human NCI-H460 cells assessed as G2-M arrest with apoptosis at 100 nmol/L incubated for 24 hrs by PI staining based flow cytometric analysis; format: functional, cell-based; how it was run: as §1
NCI-H460 [4] = assay: Induction of apoptosis in human NCI-H460 cells assessed as cleaved PRAP fragment level at 100 nmol/L incubated for 24 hrs by westernblot analysis; format: functional, cell-based
How it was run: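 Exponentially growing NCI-H460 cells treated with compound or DMSO control for 24 or 48 h, then harvested. Cleaved PARP fragment detected by Western blot.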

[5] = Cmax in BomTac:NMRI-Foxn1nu mouse at 35 mg/kg, iv by HPLC-MS/MS analysis; format: ADME, organism-based; settings: in vivo
How it was run: (§2)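 Female nude mice, n = 3, single i.v. dose (vehicle 0.1 N HCl diluted with 0.9% NaCl, 10 mL/kg). BI 6727 measured in EDTA plasma at several times by HPLC-MS/MS with internal standard. Parameters came from noncompartmental analysis. Terminal half-life was taken from the last two time points after i.v. dosing.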

[6] = Clearance in BomTac:NMRI-Foxn1nu mouse at 35 mg/kg, iv by HPLC-MS/MS analysis; format: ADME, organism-based; settings: in vivo; how it was run: as §2
[7] = Volume of distribution at steady state in BomTac:NMRI-Foxn1nu mouse at 35 mg/kg, iv by HPLC-MS/MS analysis; format: ADME, organism-based; settings: in vivo, read-out: Vdss; how it was run: as §2
[8] = AUC (0-24hrs) in BomTac:NMRI-Foxn1nu mouse at 50 mg/kg, po by HPLC-MS/MS analysis; format: ADME, organism-based; settings: in vivo
How it was run: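 Single oral dose to female nude mice or male Wistar rats. EDTA plasma was collected over 24 h and quantified by LC-MS/MS after extraction with internal standard. AUC0-24 was calculated from the concentration-time profile by the trapezoidal rule using noncompartmental analysis.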

[9] = Oral bioavailability in dog by HPLC-MS/MS analysis; format: ADME, organism-based, Canis lupus familiaris; settings: in vivo
NCI-H460 [10] = assay: Antitumor activity against human NCI-H460 cells xenografted in BomTac:NMRI-Foxn1nu mouse assessed as T/C at 70 mg/kg, po administered once a week upto 6 weeks relative to control; format: functional
How it was run: (§3)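 Female nude mice bore s.c. HCT 116 (2×10^6 cells), NCI-H460 (1×10^6 cells) or serially transplanted CXB1 tumor pieces. At ~50–100 mm³, mice were randomized into groups of 10 and dosed i.v. (0.1 N HCl/saline) or by gavage (0.5% hydroxyethyl-cellulose) at 10 mL/kg. Calipers read thrice weekly, volume = length×width²×π/6. T/C from median volumes on the last day.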

NCI-H460 [11] = assay: Antitumor activity against human NCI-H460 cells xenografted in BomTac:NMRI-Foxn1nu mouse assessed as T/C at 10 mg/kg, po administered daily upto 6 weeks relative to control; format: functional; how it was run: as §3
[12] = Antitumor activity against human CXB1 cells xenografted in BomTac:NMRI-Foxn1nu mouse assessed as T/C at 15 mg/kg, iv administered twice a week upto 6 weeks relative to control; format: functional, CXB1 cell; how it was run: as §3
[13] = AUC (0 to 24 hrs) in human HCT-116 cells xenografted in BomTac:NMRI-Foxn1nu mouse at 15 mg/kg, iv administered twice a week upto 6 weeks by HPLC-MS/MS analysis; format: ADME, organism-based; settings: in vivo, 1008 h
[14] = AUC (0 to 24 hrs) in human HCT-116 cells xenografted in BomTac:NMRI-Foxn1nu mouse at 20 mg/kg, iv administered once a week upto 6 weeks by HPLC-MS/MS analysis; format: ADME, organism-based; settings: in vivo, 1008 h
[15] = AUC (0 to 24 hrs) in human HCT-116 cells xenografted in BomTac:NMRI-Foxn1nu mouse at 30 mg/kg, iv administered once a week upto 6 weeks by HPLC-MS/MS analysis; format: ADME, organism-based; settings: in vivo, 1008 h
[16] = AUC (0 to 24 hrs) in human HCT-116 cells xenografted in BomTac:NMRI-Foxn1nu mouse at 50 mg/kg, po administered once a week upto 6 weeks by HPLC-MS/MS analysis; format: ADME, organism-based; settings: in vivo, 1008 h
[17] = AUC (0 to 24 hrs) in human NCI-H460 cells xenografted in BomTac:NMRI-Foxn1nu mouse at 70 mg/kg, po administered once a week upto 6 weeks by HPLC-MS/MS analysis; format: ADME, organism-based; settings: in vivo, 1008 h
[18] = AUC (0 to 24 hrs) in human NCI-H460 cells xenografted in BomTac:NMRI-Foxn1nu mouse at 10 mg/kg, po administered daily upto 6 weeks by HPLC-MS/MS analysis; format: ADME, organism-based; settings: in vivo, 1008 h
HCT-116 [19] = assay: Antitumor activity against human HCT-116 cells xenografted in BomTac:NMRI-Foxn1nu mouse assessed as tumor growth delay at 25 mg/kg, iv administered twice a week on consecutive days; format: functional, organism-based; how it was run: as §3
HCT-116 [20] = assay: Antitumor activity against human HCT-116 cells xenografted in BomTac:NMRI-Foxn1nu mouse assessed as tumor regression at 20 mg/kg, iv administered twice a week on consecutive days; format: functional, organism-based; how it was run: as §3
HCT-116 [21] = assay: Antitumor activity against human HCT-116 cells xenografted in BomTac:NMRI-Foxn1nu mouse assessed as the number of apoptotic cells in small intestine at 40 mg/kg, iv; format: functional, organism-based
How it was run: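 Female nude mice bore s.c. HCT 116 tumors (~200 mm³) and received a single i.v. 40 mg/kg dose or vehicle (n=3 per group per time). Tumor, small intestine and large intestine were taken at 6, 24 and 48 h. Frozen sections were stained for pSer10 histone H3 (immunoperoxidase) or by TUNEL. Positive area was calculated as % of tumor cell area; Student's t test.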

[22] = Drug uptake in human HCT-116 cells xenografted in BomTac:NMRI-Foxn1nu mouse at 35 mg/kg, iv measured after 8 hrs by HPLC-MS/MS analysis; format: ADME, organism-based, Neoplasm; settings: tumour (HCT-116 xenograft)
How it was run: (§4)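 Female nude mice bearing s.c. HCT 116 xenografts (2 × 10⁶ cells), n = 3 per time point, given a single i.v. dose. Tumor, organs and EDTA plasma collected at 1, 8, 24, 48, 96 and 168 h. Tissue extracts and plasma analysed by HPLC-MS/MS. Tissue nmol/mg converted to nmol/L assuming density 1.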

[23] = Drug uptake in human HCT-116 cells xenografted in BomTac:NMRI-Foxn1nu mouse at 35 mg/kg, iv measured after 168 hrs by HPLC-MS/MS analysis; format: ADME, organism-based, Neoplasm; settings: tumour (HCT-116 xenograft); how it was run: as §4

## CC[C@@H]1C(=O)N(C)c2cnc(Nc3ccc(C(=O)N[C@H]4CC[C@H](N5CCN(CC6CC6)CC5)CC4)cc3OC)nc2N1C(C)C [VOLASERTIB]
HCT-116 [1]
  EC50: 0.023 µM
NCI-H460 [2]
  Activity: Active
NCI-H460 [3]
  Activity: Active
NCI-H460 [4]
  Activity: Active
[5]
  Cmax: 7.1 µM
[6]
  clearance: 0.6 L/h/kg
[7]
  Vd: 7.6 L/kg
[8]
  AUC(0-t): 58 µM·h
[9]
  bioavailability: 53%
NCI-H460 [10]
  T/C: 20%
NCI-H460 [11]
  T/C: 6%
[12]
  T/C: 12%
[13]
  AUC: 37 µM·h
[14]
  AUC: 40 µM·h
[15]
  AUC: 52 µM·h
[16]
  AUC: 44 µM·h
[17]
  AUC: 58 µM·h
[18]
  AUC: 61 µM·h
HCT-116 [19]
  Activity: Active
HCT-116 [20]
  Activity: Active
HCT-116 [21]
  Activity: inactive
[22]
  concentration at 8 h: 32 µM
[23]
  concentration at 168 h: 4 µM
